Activity calls are given as the source filed them. No cut-off for these calls is given here.
Tests used:
Adenosine receptor A2b [1] = molecular target: T1, Adenosine receptor A2b (Homo sapiens, UniProt P29275); test: Antagonist activity at human A2B receptor
T1 sequence (P29275 whole entry): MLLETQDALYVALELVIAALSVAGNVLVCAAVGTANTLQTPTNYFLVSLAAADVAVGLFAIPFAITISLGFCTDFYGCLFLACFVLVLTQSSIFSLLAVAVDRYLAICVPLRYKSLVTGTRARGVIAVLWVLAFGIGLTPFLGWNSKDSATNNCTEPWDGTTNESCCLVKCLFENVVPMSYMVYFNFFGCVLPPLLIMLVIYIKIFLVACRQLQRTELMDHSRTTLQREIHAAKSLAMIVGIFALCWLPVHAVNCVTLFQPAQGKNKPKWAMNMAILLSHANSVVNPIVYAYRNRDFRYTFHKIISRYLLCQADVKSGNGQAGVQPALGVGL

PC-3 [2] = test: Antimetastatic activity in human PC-3 cells assessed as effect on cell shape at Ki level incubated for 72 hrs by confocal laser scanning microscopy; format: functional, cell-based
PC-3 [3] = test: Antimigratory activity in human PC-3 cells assessed as reduction in cell migration at Ki level incubated for 72 hrs by crystal violet staining based confocal microscopy; format: functional
Summary of the method: (§1)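 Transwell migration, 8.0 μm pore polycarbonate membrane; 10⁵ cells seeded in serum-free medium in upper chamber, complete medium with 10% FBS below. Cells kept in RPMI 1640, 10% FBS. Migration scored after 72 h without or with treatment; migrated cells fixed in 4% paraformaldehyde, crystal violet stained, counted in five random fields; at least three chambers from three experiments.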

PC-3 [4] = test: Antimetastatic activity in human PC-3 cells assessed as induction of actin skeleton reorganization at Ki level incubated for 72 hrs by confocal laser scanning microscopy; format: functional, cell-based
LNCaP [5] = test: Antimigratory activity in human LNCaP cells assessed as reduction in cell migration at Ki level incubated for 72 hrs by crystal violet staining based confocal microscopy; format: functional; summary of the method: as §1
DU-145 [6] = test: Antimigratory activity in human DU-145 cells assessed as reduction in cell migration at Ki level incubated for 72 hrs by crystal violet staining based confocal microscopy; format: functional; summary of the method: as §1
CYP3A4 [7] = molecular target: T2, CYP3A4 (Homo sapiens, UniProt P08684); test: Inhibition of CYP3A4 (unknown origin) expressed in insect cell microsomes at 1 uM in presence of DBF substrate by fluorescence based assay relative to control; format: ADME, Microsome; details: recombinant CYP3A4 expressed in insect cell microsomes, probe DBF
T2 sequence (P08684 whole entry, canonical isoform): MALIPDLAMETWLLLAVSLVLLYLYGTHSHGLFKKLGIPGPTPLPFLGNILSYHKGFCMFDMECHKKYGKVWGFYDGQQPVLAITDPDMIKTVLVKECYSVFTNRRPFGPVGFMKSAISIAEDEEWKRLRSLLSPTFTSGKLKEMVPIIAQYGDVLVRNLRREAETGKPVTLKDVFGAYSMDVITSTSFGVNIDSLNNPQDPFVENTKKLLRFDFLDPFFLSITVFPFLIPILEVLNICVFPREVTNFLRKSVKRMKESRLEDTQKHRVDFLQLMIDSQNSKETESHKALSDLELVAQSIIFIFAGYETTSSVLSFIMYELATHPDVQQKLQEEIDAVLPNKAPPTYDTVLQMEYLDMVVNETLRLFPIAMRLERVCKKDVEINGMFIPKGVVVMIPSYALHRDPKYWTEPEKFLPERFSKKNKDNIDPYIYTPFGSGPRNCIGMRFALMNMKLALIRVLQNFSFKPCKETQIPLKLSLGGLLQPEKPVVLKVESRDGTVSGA
Summary of the method: (§2)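 cDNA-expressed P450 in insect cell microsomes; cofactor mix of KH2PO4 buffer, 1.3 mM NADP, 3.3 mM MgCl2, 3.3 mM glucose-6-phosphate, 0.4 U/mL G6PDH. Preincubated 5 min at 37 °C, started with prewarmed enzyme/substrate mix, stopped at an isoform-specific time. Fluorescence read; percentage inhibition at 1 and 10 μM; mean of n = 3.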

CYP2D6 [8] = molecular target: T3, CYP2D6 (Homo sapiens, UniProt P10635); test: Inhibition of CYP2D6 (unknown origin) expressed in insect cell microsomes at 1 uM by fluorescence based assay relative to control; format: ADME, Microsome; details: recombinant CYP2D6 expressed in insect cell microsomes; summary of the method: as §2
T3 sequence (P10635 whole entry): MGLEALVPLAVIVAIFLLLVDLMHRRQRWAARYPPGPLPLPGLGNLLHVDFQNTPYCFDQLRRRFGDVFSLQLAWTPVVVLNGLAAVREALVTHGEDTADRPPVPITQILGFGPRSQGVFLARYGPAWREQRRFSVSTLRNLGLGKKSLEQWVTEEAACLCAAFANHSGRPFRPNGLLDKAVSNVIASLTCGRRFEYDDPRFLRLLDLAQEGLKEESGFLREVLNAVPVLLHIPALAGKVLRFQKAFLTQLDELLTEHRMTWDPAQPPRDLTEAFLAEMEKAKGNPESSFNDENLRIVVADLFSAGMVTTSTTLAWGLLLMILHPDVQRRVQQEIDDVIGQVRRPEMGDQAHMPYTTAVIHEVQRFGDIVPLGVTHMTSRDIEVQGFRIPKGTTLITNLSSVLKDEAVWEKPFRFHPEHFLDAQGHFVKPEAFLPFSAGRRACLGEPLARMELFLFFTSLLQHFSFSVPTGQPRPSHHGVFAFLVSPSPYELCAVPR

CYP3A4 [9] = molecular target: T2, CYP3A4; test: Inhibition of CYP3A4 (unknown origin) expressed in insect cell microsomes at 10 uM in presence of DBF substrate by fluorescence based assay relative to control; format: ADME, Microsome; details: recombinant CYP3A4 expressed in insect cell microsomes, probe DBF; summary of the method: as §2
CYP3A4 [10] = molecular target: T2, CYP3A4; test: Inhibition of CYP3A4 (unknown origin) expressed in insect cell microsomes at 10 uM in presence of BFC substrate by fluorescence based assay relative to control; format: ADME, Microsome; details: recombinant CYP3A4 expressed in insect cell microsomes, probe BFC; summary of the method: as §2
CYP3A4 [11] = molecular target: T2, CYP3A4; test: Inhibition of CYP3A4 (unknown origin) expressed in insect cell microsomes at 1 uM in presence of BFC substrate by fluorescence based assay relative to control; format: ADME, Microsome; details: recombinant CYP3A4 expressed in insect cell microsomes, probe BFC; summary of the method: as §2
[12] = Stability in human liver microsomes in NADP incubated up to 60 mins by UPLC-MS/MS analysis; format: ADME, Microsome; details: read-out: Stabilty
Summary of the method: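 Human microsomes at 37 °C in 50 mM phosphate buffer pH 7.4 with 3 mM MgCl2, 1 mM NADP, 10 mM glucose-6-phosphate, 1 U/mL G6PDH. Samples at 0, 10, 20, 40, 60 min quenched into cold acetonitrile with 0.5% formic acid, centrifuged; supernatant analysed by UPLC–MS/MS on C18 column.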

PC-3 [13] = test: Toxicity in human PC-3 cells assessed as effect on cell growth at 10 to 100 uM by MTT assay; format: cell-based; details: pc-3, 100 µM, dose 10-100 µM
Summary of the method: (§3)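 Prostate cancer cells cultured in RPMI 1640 with 10% FBS, penicillin and streptomycin at 37 °C, 5% CO2; tested at 10 and 100 μM by MTT assay with cisplatin as control.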

DU-145 [14] = test: Toxicity in human DU-145 cells assessed as effect on cell growth at 10 to 100 uM by MTT assay; format: cell-based; details: du-145, 100 µM, dose 10-100 µM; summary of the method: as §3
CYP2D6 [15] = molecular target: T3, CYP2D6; test: Inhibition of CYP2D6 (unknown origin) expressed in insect cell microsomes at 10 uM by fluorescence based assay relative to control; format: ADME, Microsome; details: recombinant CYP2D6 expressed in insect cell microsomes; summary of the method: as §2
LNCaP [16] = test: Toxicity in human LNCaP cells assessed as effect on cell growth at 10 to 100 uM by MTT assay; format: cell-based; details: dose 10-100 µM; summary of the method: as §3
[17] = molecular target: T4, Adenosine receptor A3 (Homo sapiens) (UniProt P0DMS8); test: Displacement of [3H]NECA from adenosine A3 receptor expressed in human HeLa cell membranes at 1 uM incubated for 180 mins by scintillation counting method; details: Cell membrane
T4 sequence (whole entry): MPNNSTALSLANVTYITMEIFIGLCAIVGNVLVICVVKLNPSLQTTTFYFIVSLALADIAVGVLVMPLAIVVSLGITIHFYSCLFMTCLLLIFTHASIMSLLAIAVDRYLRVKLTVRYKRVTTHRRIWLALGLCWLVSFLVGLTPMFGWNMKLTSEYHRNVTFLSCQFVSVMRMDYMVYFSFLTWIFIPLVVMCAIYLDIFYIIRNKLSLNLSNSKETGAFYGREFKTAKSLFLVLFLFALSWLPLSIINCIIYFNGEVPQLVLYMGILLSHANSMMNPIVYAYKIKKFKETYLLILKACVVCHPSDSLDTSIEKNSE
Summary of the method: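 hA3AR in HeLa membranes (3 pmol/mg protein) with 10 nM [3H]NECA (KD 8.7 nM); nonspecific binding with 100 μM R-PIA; incubated 180 min at 25 °C, washed, filtered, radioactivity counted.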

[18] = molecular target: Adenosine receptor A2a (Homo sapiens) (UniProt P29274); test: Displacement of [3H]ZM2421385 from adenosine A2A receptor expressed in human HeLa cell membranes at 1 uM incubated for 30 mins by scintillation counting method; details: Cell membrane
Adenosine receptor A2a (Homo sapiens), sequence (P29274 whole entry): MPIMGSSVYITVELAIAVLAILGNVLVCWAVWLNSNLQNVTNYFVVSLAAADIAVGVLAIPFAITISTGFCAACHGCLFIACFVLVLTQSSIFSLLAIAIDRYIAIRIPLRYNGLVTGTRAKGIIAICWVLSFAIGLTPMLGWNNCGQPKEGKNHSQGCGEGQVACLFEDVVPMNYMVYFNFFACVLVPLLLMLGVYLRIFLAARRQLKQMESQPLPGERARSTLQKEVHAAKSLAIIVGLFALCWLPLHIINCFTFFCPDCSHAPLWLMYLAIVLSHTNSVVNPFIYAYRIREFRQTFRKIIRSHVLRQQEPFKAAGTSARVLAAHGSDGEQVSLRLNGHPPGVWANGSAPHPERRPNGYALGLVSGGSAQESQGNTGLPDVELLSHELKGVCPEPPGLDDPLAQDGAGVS

Adenosine receptor A2b [19] = molecular target: T1, Adenosine receptor A2b; test: Displacement of [3H]DPCPX from human adenosine A2B receptor expressed in HEK293 cell membranes incubated for 30 mins by scintillation counting method; design: species or system Cell membrane
[20] = molecular target: T5, Adenosine receptor A1 (Homo sapiens) (UniProt P30542); test: Displacement of [3H]DPCPX from human adenosine A1 receptor expressed in CHO cell membranes at 1 uM incubated for 60 mins by scintillation counting method; details: Cell membrane
T5 sequence (whole entry): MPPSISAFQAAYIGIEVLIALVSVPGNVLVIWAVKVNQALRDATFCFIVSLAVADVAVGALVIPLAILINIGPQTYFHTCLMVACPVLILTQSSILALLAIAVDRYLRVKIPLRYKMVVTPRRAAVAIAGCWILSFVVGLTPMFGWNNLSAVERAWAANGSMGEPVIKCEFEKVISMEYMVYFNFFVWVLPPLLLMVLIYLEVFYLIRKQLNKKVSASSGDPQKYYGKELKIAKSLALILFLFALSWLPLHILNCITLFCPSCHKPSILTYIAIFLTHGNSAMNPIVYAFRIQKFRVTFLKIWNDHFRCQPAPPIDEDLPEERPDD

Adenosine receptor A1 = molecular target: T6, Adenosine receptor A1 (Homo sapiens, UniProt P30542); test: Displacement of [3H]DPCPX from human adenosine A1 receptor expressed in CHO cell membranes incubated for 60 mins by scintillation counting method; design: species or system Cell membrane
T6 sequence (P30542 whole entry): T5 sequence (whole entry)

[21] = molecular target: T7, Adenosine receptor A2b (Homo sapiens) (UniProt P29275); test: Displacement of [3H]DPCPX from human adenosine A2B receptor expressed in HEK293 cell membranes at 1 uM incubated for 30 mins by scintillation counting method; details: Cell membrane, filed as antagonist
T7 sequence (whole entry): T1 sequence (P29275 whole entry)

SMILES: CCCn1c(=O)[nH]c2nc(-c3cnn(Cc4cccc(C(F)(F)F)c4)c3)[nH]c2c1=O
- Ki (Adenosine receptor A2b [1]): 6 nM

SMILES: CCCn1c(=O)[nH]c2nc(-c3ccc(S(=O)(=O)N4CCN(c5ccc(Cl)cc5)CC4)cc3)[nH]c2c1=O
- Activity (PC-3 [2]): Active
- Activity (PC-3 [3]): Active
- Activity (PC-3 [4]): Active
- Activity (LNCaP [5]): Active
- Activity (DU-145 [6]): Active

SMILES: CCOC(=O)C1=C(C)NC(=O)NC1c1ccsc1 (racemic)
- inhibition at 1 µM (CYP3A4 [7]): 4%
- inhibition at 1 µM (CYP2D6 [8]): 15%
- inhibition at 10 µM (CYP3A4 [9]): 12%
- inhibition at 10 µM (CYP3A4 [10]): 44%
- Activity (PC-3 [2]): Active
- inhibition at 1 µM (CYP3A4 [11]): 15%
- remaining at 1 h [12]: 65%
- Activity (PC-3 [13]): Non-Toxic
- Activity (PC-3 [3]): 35%
- Activity (PC-3 [4]): Active
- Activity (LNCaP [5]): Active
- Activity (DU-145 [14]): Non-Toxic
- inhibition at 10 µM (CYP2D6 [15]): 22%
- Activity (DU-145 [6]): Active
- Activity (LNCaP [16]): Non-Toxic

SMILES: CC1=C(C(=O)OC(C)C)C(c2ccco2)NC(=S)N1 (racemic)
- inhibition at 1 µM (CYP3A4 [7]): 3%
- inhibition at 1 µM (CYP2D6 [8]): 15%
- inhibition at 10 µM (CYP3A4 [9]): 1%
- inhibition [17]: 1%
- inhibition at 10 µM (CYP3A4 [10]): 13%
- Activity (PC-3 [2]): Active
- inhibition at 1 µM (CYP3A4 [11]): 1%
- remaining at 1 h [12]: 77%
- Activity (PC-3 [13]): Non-Toxic
- Activity (PC-3 [3]): 50%
- Activity (PC-3 [4]): Active
- Activity (LNCaP [5]): Active
- Activity (DU-145 [14]): Non-Toxic
- inhibition at 10 µM (CYP2D6 [15]): 12%
- Activity (DU-145 [6]): Active
- Activity (LNCaP [16]): Non-Toxic

SMILES: CC1=C(C(=O)OC2CCCC2)C(c2ccsc2)NC(=O)N1 (racemic)
- inhibition [17]: 5%
- inhibition [18]: 1%
- Ki (Adenosine receptor A2b [19]): 659 nM
- inhibition [20]: 5%

SMILES: CC1=C(C(=O)OC2CCC2)C(c2cccs2)NC(=O)N1 (racemic)
- inhibition [17]: 2%
- inhibition [18]: 26%
- Ki (Adenosine receptor A2b [19]): 1090 nM
- inhibition [20]: 24%

SMILES: CC1=C(C(=O)OC2CCC2)C(c2ccsc2)NC(=O)N1 (racemic)
- inhibition [17]: 3%
- inhibition [18]: 41%
- Ki (Adenosine receptor A2b [19]): 405 nM
- inhibition [20]: 40%

SMILES: CC1=C(C(=O)OCC2CC2)C(c2ccsc2)NC(=O)N1 (racemic)
- inhibition [17]: 3%
- inhibition [18]: 46%
- Ki (Adenosine receptor A2b [19]): 724 nM
- inhibition [20]: 39%

SMILES: CC1=C(C(=O)OCC2CCC2)C(c2ccsc2)NC(=O)N1 (racemic)
- inhibition [17]: 2%
- inhibition [18]: 32%
- Ki (Adenosine receptor A2b [19]): 1040 nM
- inhibition [20]: 48%

SMILES: CC1=C(C(=O)OCC2CC2)C(c2cccs2)NC(=O)N1 (racemic)
- inhibition [17]: 1%
- inhibition [18]: 27%
- Ki (Adenosine receptor A2b [19]): 1570 nM
- inhibition [20]: 23%

SMILES: CC1=C(C(=O)OCC(C)C)C(c2ccoc2)NC(=O)N1 (racemic)
- inhibition [17]: 16%
- inhibition [18]: 31%
- Ki (Adenosine receptor A2b [19]): 326 nM
- Ki (Adenosine receptor A1): 3090 nM

SMILES: CC1=C(C(=O)OCc2ccccc2)C(c2ccco2)NC(=O)N1C (racemic)
- inhibition [17]: 11%
- inhibition [18]: 37%
- Ki (Adenosine receptor A1): 1740 nM
- inhibition [21]: 41%

SMILES: CC1=C(C(=O)OCC2CCC2)C(c2cccs2)NC(=O)N1 (racemic)
- inhibition [17]: 1%
- inhibition [18]: 22%
- Ki (Adenosine receptor A2b [19]): 2840 nM
- inhibition [20]: 39%

— ChEMBL document CHEMBL4765483 (J Med Chem, 2021)
